Results as given in ChEMBL document CHEMBL1124683, “Synthesis and in vitro activity of 1 beta-methyl C-2 quaternary heterocyclic alkylthio carbapenems” (J Med Chem, 1989).
Converted amounts (≈) assume the structure as drawn.

Assays:
Serratia marcescens = assay: Compound was tested in vitro for antibacterial activity against Serratia marcescens A-20019; type: functional
Outline: (§1)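 MIC by serial 2-fold dilution in Mueller-Hinton agar, or in broth. Agar surface or broth was inoculated with an appropriately diluted 18–24-h broth culture. Incubation was 37 °C for 17 h. The MIC was the lowest concentration that inhibited visible growth.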

Staphylococcus aureus [1] = assay: (§2) Compound was tested in vitro for antibacterial activity against Staphylococcus aureus, pen-res A-9606; type: functional; outline: as §1
Sus scrofa = species on record: Sus scrofa; assay: Compound was evaluated for the rate of hydrolysis by renal dipeptidase relative to hog renal dipeptidase; type: ADME; conditions: pig; in the assay text read “relative to imipenem” for “relative to hog renal dipeptidase”
Outline: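 Purified hog renal dipeptidase. Substrate was 0.10 mM carbapenem in 50 mM MOPS, pH 7.1, freshly prepared. λmax and ε came from the UV difference spectrum before and after β-lactam cleavage by hydroxylamine at 25 °C. Spontaneous absorbance change was followed at 25 °C, then enzyme was added to give ≥10^-4 AU/s. The corrected rate was converted to nmol min^-1 (mL enzyme)^-1 and expressed relative to imipenem.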

Escherichia coli = assay: Compound was tested in vitro for antibacterial activity against Escherichia coli A-15119; type: functional; outline: as §1
Proteus vulgaris = assay: Compound was tested in vitro for antibacterial activity against Proteus vulgaris A-21559; type: functional; outline: as §1
Pseudomonas aeruginosa = assay: Compound was tested in vitro for antibacterial activity against Pseudomonas aeruginosa; type: functional; outline: as §1
Enterobacter cloacae = assay: Compound was tested in vitro for antibacterial activity against Enterobacter cloacae A-9695; type: functional; outline: as §1
Staphylococcus aureus [2] = assay: as §2; type: functional, staphylococcus aure; outline: as §1

Row | Compound | MIC (Serratia marcescens) | MIC (Staphylococcus aureus [1]) | Relative rate (Sus scrofa) | MIC (Escherichia coli) | MIC (Proteus vulgaris) | MIC (Pseudomonas aeruginosa) | MIC (Enterobacter cloacae) | MIC (Staphylococcus aureus [2])
1 | Cc1c(CSC2=C(C(=O)[O-])N3C(=O)[C@H](C(C)O)C3[C@H]2C)ccc[n+]1C (some centres not stated) | 0.16 µg/mL (≈ 0.441 µM) | 0.016 µg/mL (≈ 0.0441 µM) | 0.01 | 0.004 µg/mL (≈ 0.011 µM) | 0.03 µg/mL (≈ 0.0828 µM) | 2 µg/mL (≈ 5.52 µM) | 0.016 µg/mL (≈ 0.0441 µM) | –
2 | CC(O)[C@H]1C(=O)N2C(C(=O)O)=C(SCc3ccncc3)CC12 (some centres not stated) | 0.13 µg/mL (≈ 0.406 µM) | 0.03 µg/mL (≈ 0.0936 µM) | 3.84 | 0.03 µg/mL (≈ 0.0936 µM) | 0.03 µg/mL (≈ 0.0936 µM) | 32 µg/mL (≈ 99.9 µM) | 0.5 µg/mL (≈ 1.56 µM) | –
3 | CC(O)[C@H]1C(=O)N2C(C(=O)[O-])=C(SCc3cc[n+](C)cc3)[C@H](C)C12 (some centres not stated) | 0.03 µg/mL (≈ 0.0861 µM) | 0.016 µg/mL (≈ 0.0459 µM) | 0.02 | 0.016 µg/mL (≈ 0.0459 µM) | 0.03 µg/mL (≈ 0.0861 µM) | 0.5 µg/mL (≈ 1.44 µM) | 0.06 µg/mL (≈ 0.172 µM) | –
4 | CC(O)[C@H]1C(=O)N2C(C(=O)[O-])=C(SCc3cc[n+](C)cc3)CC12 (some centres not stated) | 0.13 µg/mL (≈ 0.389 µM) | 0.016 µg/mL (≈ 0.0478 µM) | 0.84 | 0.03 µg/mL (≈ 0.0897 µM) | 0.03 µg/mL (≈ 0.0897 µM) | 0.5 µg/mL (≈ 1.5 µM) | – | –
5 | CC(O)[C@H]1C(=O)N2C(C(=O)[O-])=C(SCc3n(C)cc[n+]3C)[C@H](C)C12 (some centres not stated) | 0.03 µg/mL (≈ 0.0854 µM) | 0.008 µg/mL (≈ 0.0228 µM) | 0.003 | 0.004 µg/mL (≈ 0.0114 µM) | 0.016 µg/mL (≈ 0.0455 µM) | 1 µg/mL (≈ 2.85 µM) | 0.06 µg/mL (≈ 0.171 µM) | –
6 | C[C@@H](O)[C@H]1C(=O)N2C(C(=O)O)=C(SCCN=CN)C[C@H]12 [IMIPENEM ANHYDROUS] | 0.03 µg/mL (≈ 0.1 µM) | 0.008 µg/mL (≈ 0.0267 µM) | 1 | 0.016 µg/mL (≈ 0.0534 µM) | 0.03 µg/mL (≈ 0.1 µM) | 0.25 µg/mL (≈ 0.835 µM) | 0.06 µg/mL (≈ 0.2 µM) | –

Second part, the molecule after the results:

Row | MIC (Serratia marcescens) | MIC (Staphylococcus aureus [1]) | Relative rate (Sus scrofa) | MIC (Escherichia coli) | MIC (Proteus vulgaris) | MIC (Pseudomonas aeruginosa) | MIC (Enterobacter cloacae) | MIC (Staphylococcus aureus [2]) | Compound
7 | 0.016 µg/mL (≈ 0.0474 µM) | 0.016 µg/mL (≈ 0.0474 µM) | 0.94 | 0.008 µg/mL (≈ 0.0237 µM) | 0.016 µg/mL (≈ 0.0474 µM) | 16 µg/mL (≈ 47.4 µM) | 0.016 µg/mL (≈ 0.0474 µM) | – | CC(O)[C@H]1C(=O)N2C(C(=O)O)=C(SCc3nccn3C)[C@H](C)C12 (some centres not stated)
8 | 0.03 µg/mL (≈ 0.0861 µM) | 0.016 µg/mL (≈ 0.0459 µM) | 0.4 | 0.008 µg/mL (≈ 0.023 µM) | 0.03 µg/mL (≈ 0.0861 µM) | 0.5 µg/mL (≈ 1.44 µM) | 0.016 µg/mL (≈ 0.0459 µM) | – | Cc1c(CSC2=C(C(=O)[O-])N3C(=O)[C@H](C(C)O)C3C2)ccc[n+]1C (some centres not stated)
9 | 0.016 µg/mL (≈ 0.0474 µM) | – | 0.2 | 0.008 µg/mL (≈ 0.0237 µM) | 0.008 µg/mL (≈ 0.0237 µM) | 2 µg/mL (≈ 5.93 µM) | 0.03 µg/mL (≈ 0.0889 µM) | 0.004 µg/mL (≈ 0.0119 µM) | CC(O)[C@H]1C(=O)N2C(C(=O)[O-])=C(SCc3n(C)cc[n+]3C)CC12 (some centres not stated)
